ChEMBL document CHEMBL3352174, “Identification of a New RXRα Antagonist Targeting the Coregulator-Binding Site” (ACS Med Chem Lett, 2014)
Numbering of substitutions follows the chain as printed. Activity calls are given as the source filed them. The rule behind the calls is not given here.

Tests used:
[1] = test system: T1, Retinoic acid receptor RXR-alpha (Homo sapiens), P19793 [V298S]; assay: Antagonist activity against RXRalpha V298S mutant (unknown origin) expressed in human HEK293T cells assessed as inhibition of 9-cis-RA-induced receptor transactivation at 1 uM after 18 hrs by luciferase reporter gene based mammalian one-hybrid assay; format: cell-based; conditions: HEK-293T
T1 sequence (whole entry): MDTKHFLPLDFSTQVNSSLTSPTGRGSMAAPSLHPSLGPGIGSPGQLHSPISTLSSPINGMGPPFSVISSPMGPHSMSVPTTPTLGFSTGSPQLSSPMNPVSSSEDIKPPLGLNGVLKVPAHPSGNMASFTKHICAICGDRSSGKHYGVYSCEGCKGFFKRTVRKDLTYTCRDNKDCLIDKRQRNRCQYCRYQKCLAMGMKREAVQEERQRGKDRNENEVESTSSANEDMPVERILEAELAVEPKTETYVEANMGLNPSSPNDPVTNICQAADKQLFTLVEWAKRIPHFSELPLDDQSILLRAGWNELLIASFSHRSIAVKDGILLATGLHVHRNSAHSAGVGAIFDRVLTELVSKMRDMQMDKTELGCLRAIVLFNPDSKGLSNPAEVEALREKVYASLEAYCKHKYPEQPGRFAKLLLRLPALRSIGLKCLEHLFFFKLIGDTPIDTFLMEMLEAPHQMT
In short: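 The pG5-Luc reporter was cotransfected with pBind-RXRα/V298S (Gal4-fusion construct) into HEK-293T cells. Cells were then exposed to the indicated compounds for 18 h, and luciferase reporter activity was measured.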

[2] = test system: T2, Retinoic acid receptor RXR-alpha (Homo sapiens), P19793 [F313A]; conditions: HEK-293T, 1 uM
T2 sequence (whole entry): T1 sequence (whole entry) with S298V, F313A

[3] = test system: T3, Retinoic acid receptor RXR-alpha (Homo sapiens), P19793 [C432W]; conditions: HEK-293T, 1 uM
T3 sequence (whole entry): T1 sequence (whole entry) with S298V, C432W

[4] = test system: T4, Retinoic acid receptor RXR-alpha (Homo sapiens), P19793 [A272W]; conditions: HEK-293T, 1 uM
T4 sequence (whole entry): T1 sequence (whole entry) with A272W, S298V

[5] = target: T5, Retinoic acid receptor RXR-alpha (Homo sapiens) (UniProt P19793); assay: Antagonist activity against Myc-tagged RXRalpha ligand binding domain (unknown origin) expressed in human MCF7 cells assessed as inhibition of 9-cis-RA-induced receptor transactivation at 10 uM after 18 hrs by luciferase reporter gene based mammalian one-hybrid assay; format: cell-based
T5 sequence (whole entry): T1 sequence (whole entry) with S298V
In short: (§1)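 MCF-7 cells co-transfected with pG5-Luc reporter and pBind-RXRα-LBD. […] Read-out was dual-luciferase, with firefly normalized to Renilla for transfection efficiency. Single-concentration tests used 10 μM. Mean ± SD.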

[6] = target: T5, Retinoic acid receptor RXR-alpha (Homo sapiens); assay: Antagonist activity against Myc-tagged RXRalpha ligand binding domain (unknown origin) expressed in human MCF7 cells assessed as inhibition of 9-cis-RA-induced receptor transactivation after 18 hrs by luciferase reporter gene based mammalian one-hybrid assay; format: cell-based; in short: as §1

CCCOc1cc2c(cc1C(=C1CC1)c1ccc(C(=O)O)cc1)C(C)(C)CCC2(C)C
inhibition [1]: Active | inhibition [2]: Active | inhibition [3]: inactive | inhibition [4]: inactive

CCCCCOc1cc2c(cc1-c1cc(/C=C/C(=O)O)ccc1O)C(C)(C)CCC2(C)C
inhibition [1]: Active

CCC(Sc1nc2ccccc2s1)C(=O)N/N=C/c1c(O)ccc2ccccc12 (configuration not stated)
inhibition [5]: Active | inhibition [6]: Dose-dependent effect
